The list is not random: actives were taken first. Their share in the collection is about 3%.
NPY-Y1 antag: antagonists of human neuropeptide Y receptor Y1. AID 1040. HEK293-CNG Y1 cells, membrane potential fluorescence; NPY at EC95, then isoproterenol. inhibition, % at 3.6 µM. actives 1% (n = 200,000). P25929;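 active = inhibition above the campaign mean inhibition of all tested compounds plus 3 SD, cut at about 20% in these data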;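 note: 0% = DMSO wells given NPY plus isoproterenol and 100% = isoproterenol alone without NPY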
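Material: HEK293 Y1/CNG channel cell line | Also added: NPY (25 nM), isoproterenol (1 µM), Ro 20-1724 (25 µM) | Compound: One concentration, 3.6 µM, in 0.4% DMSO | Schedule: 3 h dye uptake, 1 h room-temperature compound, 45 min post-isoproterenol | Signal: Membrane-potential fluorescent dye readout | Read-out: % inhibition of NPY effect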
NPY Y2 blocker: antagonists of human neuropeptide Y receptor Y2; P49146; NPY-Y2 expressing cells, antagonist mode; inhibition, % at 2.7 µM; actives 0.99% (n = 140,000); AID 793;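 note: 0% = vehicle with agonist challenge and 100% = reference antagonist with challenge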
Target sequence (P49146 whole entry, looked up): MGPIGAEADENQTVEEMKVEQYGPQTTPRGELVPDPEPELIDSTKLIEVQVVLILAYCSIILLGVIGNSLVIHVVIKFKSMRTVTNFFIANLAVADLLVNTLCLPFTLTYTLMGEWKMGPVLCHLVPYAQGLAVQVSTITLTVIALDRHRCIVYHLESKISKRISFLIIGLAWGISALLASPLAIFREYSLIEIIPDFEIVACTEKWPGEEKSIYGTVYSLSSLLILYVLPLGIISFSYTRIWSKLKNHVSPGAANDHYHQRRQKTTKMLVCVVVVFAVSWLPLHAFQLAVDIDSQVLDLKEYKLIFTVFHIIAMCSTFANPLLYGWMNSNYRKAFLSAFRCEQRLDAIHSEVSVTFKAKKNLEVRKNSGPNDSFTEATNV
NPY-Y1 PAM-ag: potentiates or activates human NPY-Y1 receptor; P25929; NPY-Y1 expressing cells, potentiator/agonist activation; activation, % at 3.6 µM; actives 0.37% (n = 220,000); AID 1304; in the data active = activation above about 33%, passing the limit was not always enough;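 note: cells stimulated with NPY at EC10 then isoproterenol at EC100; 0% = low agonist plus stimulus and 100% = saturating agonist plus stimulus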
Wee1 stabilizer: human Wee1 degradation inhibition, primary screen. actives 1.2% (n = 220,000). reporter increase, % at 5 µM. HeLa Luc-Wee1K328M stability, luciferase luminescence; 100% = proteasome inhibitor MG132 effect. P30291;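 active = activation above the mean of all tested compounds plus 3 SD, set per screening run, cut at about 8.8% in these data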;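 note: cells exposed to compound for 20 h before luminescence read; 0% = DMSO alone and 100% = MG132 at 30 µM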
NPY2 pot ag: potentiates or activates human NPY-Y2 receptor | P49146 | activation, % at 3.6 µM | cells expressing NPY-Y2, potentiator/agonist read-out | actives 0.45% (n = 220,000); in the data active = activation above about 27%;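 note: cells stimulated with NPY near EC25 plus isoproterenol at EC100; 0% = vehicle plus submaximal agonist and 100% = vehicle plus saturating agonist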
Hsp70 act: Hsp70 transcriptional activation, primary screen | HeLa Hsp70 promoter luciferase reporter, luminescence; scaled: vehicle 0, proteasome-inhibitor control 100% | activation, % at 10 µM | actives 0.04% (n = 200,000) | AID 1203;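 active = activation above the mean across all tested compounds plus 3 SD, cutoff set per campaign, cut at about 5.5% in these data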;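 note: 100% = MG132 at 30 µM as the positive control and 0% = DMSO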
NPY1 antag conf: confirmation of human neuropeptide Y receptor Y1 antagonists | inhibition, % at 3.6 µM | HEK293-CNG NPY-Y1, membrane potential fluorescence, cAMP; NPY challenge against isoproterenol-raised cAMP | actives 21% (n = 1,200) | shares compounds with NPY-Y1 antag | AID 1254; in the data active = inhibition above about 20%;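 note: 0% = vehicle with agonist plus stimulus and 100% = stimulus alone without agonist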
NPY-Y2 antag ct: antagonizes human NPY-Y2, counter-screen to NPY-Y1 antagonists | inhibition, % at 3.6 µM | AID 1255 | HEK293 NPY-Y2 CNG membrane potential fluorescence, antagonism; cells given NPY, then isoproterenol | actives 28% (n = 1,200) | shares compounds with NPY-Y1 antag;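 note: 0% = DMSO with agonist challenge and 100% = reference antagonist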
The depositor's hits bear a star; / = no result given. Cut-off read from the data, not from the text of the source, unless noted: active = inhibition above about 17%; inactive = the rest.

SMILES	NPY-Y1 antag	NPY Y2 blocker	NPY-Y1 PAM-ag	Wee1 stabilizer	NPY2 pot ag	Hsp70 act	NPY1 antag conf	NPY-Y2 antag ct
CCc1c(C)sc(NC(=O)c2cccs2)c1C(=O)OC(C)C	20*	4	-19	2	-16	0	10	18*
COc1ccc(/C=C(/NC(=O)c2ccc([N+](=O)[O-])cc2)C(=O)NC(C)(C)C)cc1	1	/	2	-1	1	0	/	/
CCn1c2c(c(=N)c3c1CCC3)CCCC2	/	/	16	-1	-18	/	/	/
O=c1[nH]c(Cc2ccccn2)nc2scc(-c3ccc(Cl)cc3)c12	-8	/	25	4	11	0	/	/
CCn1ccnc1CN1CCc2c([nH]c3ccccc23)C1CC(C)C (stereo not given)	3	/	9	2	-9	0	/	/
Clc1ccc2nc(N3CCNCC3)nc(-c3ccccc3)c2c1	26*	8	-80	2	-10	0	19	20*
CCOC(=O)c1c(-c2ccccc2)csc1NC(=O)CSc1nc(C)cc(C)n1	20*	9	-36	-2	-23	0	9	15
Cc1ccc(CSc2nc3ccccc3cc2C=O)cc1	23*	-2	2	10*	-3	0	1	6
CCC(C)N1C(=O)CN(C2CCCCCC2)C(=O)C1c1ccccc1F (stereo not given)	24*	/	-26	0	-30	0	6	13
COc1cc(/C=N/N=C(/N)c2nonc2N)cc(Br)c1OCc1cccc(C)c1	21*	11	-19	-1	-17	0	15	14
CCN(CC)CC(=O)Nc1sc2c(c1C(=O)c1ccccc1OC)CCC2	23*	/	16	3	11	0	13	2
Cc1nc(N2CCOCC2)sc1C=O	-1	/	-9	-5	-7	0	/	/
CCN(CC)S(=O)(=O)c1ccc(N2C(=O)Nc3ccccc3N2O)cc1	0	2	-17	1	-4	0	/	/
CS(=O)(=O)Nc1ccccc1C(=O)O	-6	-1	11	2	6	0	/	/
CC1CCCCC1NC(=O)CCCn1c(=S)[nH]c2ccccc2c1=O (stereo not given)	0	/	3	0	-10	0	/	/
Cc1nc(C(=O)Nc2cccc(Cl)c2Cl)nn1-c1cc(OC(C)C)c(Cl)cc1Cl	20*	10	-137	-2	0	0	14	26*
Cc1cccc2nc(CSc3ccccc3N)cn12	-3	2	-16	3	-7	1	/	/
Cc1ccc(C)c(Cn2c(CO)nc3ccccc32)c1	21*	7	-26	2	-39	0	9	9
Cc1ccc(SCCC(=O)OCC(=O)NCC2CCCCC2)cc1	36*	/	-64	4	-36	0	14	9
COc1ccc(C)cc1NC(=O)CNc1ccccc1CN(C)C1CCCCC1	12	/	7	-1	-7	0	/	/
Cc1ccc(-c2nnc(N3CCC(C)CC3)c3ccccc23)cc1C	26*	/	-25	1	-10	0	9	14
CSCCC(NC(=O)c1ccco1)C(=O)OC(C)C(=O)NC(=O)NC1CCCCC1 (stereo not given)	25*	2	-27	-3	-21	0	8	8
CN(C)c1ccnc(-n2cccc2/C=N/O)c1C#N	1	/	-3	5	-4	0	/	/
Cc1ccc(-n2cc(CNCCc3ncc(C)[nH]3)c(-c3ccc(F)cc3)n2)cc1	27*	/	-29	3	-21	0	12	25*
Cn1c(=NCC(O)COc2ccccc2)sc2ccccc21 (stereo not given)	22*	12	-57	2	-23	0	7	15
SMILES	NPY-Y1 antag	NPY Y2 blocker	NPY-Y1 PAM-ag	Wee1 stabilizer	NPY2 pot ag	Hsp70 act	NPY1 antag conf	NPY-Y2 antag ct
CCN(CC)C(=S)SSC(=S)N(CC)CC	4	-3	1	1	5	1	/	/
CCC(C)(C(=O)NC1CCCCC1)N(Cc1ccco1)C(=O)Cc1cccs1 (stereo not given)	72*	12	-36	8	-43	0	38*	14
CCc1nc2ccccc2c(C(=O)OCC(=O)C(C)(C)C)c1C	20	/	-36	5	-18	0	/	/
Cc1ccc(Nc2nc(NCc3ccco3)c3ccccc3n2)cc1	13	/	-4	2	11	0	/	/
Fc1ccc(OCCCCN2CCOCC2)cc1	3	/	-20	3	-16	0	/	/
Cc1ccnc(NC(=O)Nc2ccc3c(c2)OCO3)c1	-2	/	9	8	-3	0	/	/
CCc1nnc(NC(=O)c2ccc(S(=O)(=O)N3CCCCCC3)cc2)s1	61*	0	8	2	3	0	-4	0
CC1=C(O)C(=O)OC1c1c(Cl)cccc1Cl (stereo not given)	/	/	-17	3	-1	/	/	/
Clc1cccc(OCCN2CCN(CCOc3cccc(Cl)c3)CC2)c1	21*	11	-5	-2	-4	0	5	7
Cc1ccc(-c2nnc(N3CCC(C)CC3)c3ccccc23)cc1	29*	/	-3	-3	-3	0	12	7
CC(C)Cn1cc(C(=O)N2CCC(C)CC2)c2c3ccccc3n(C)c2c1=O	23*	/	-2	2	-13	0	4	8
O=C(COC(=O)c1cc(=O)[nH]c2ccccc12)NC(=O)NC1CCCCC1	4	2	-26	-1	-18	0	/	/
CC(C)(C)C(=O)CC1(O)C(=O)N(Cc2ccc(Cl)cc2)c2ccccc21 (stereo not given)	4	3	-1	-3	3	0	/	/
COc1ccc(CCNC(=O)C2CCN(c3ccc(N4CCOCC4)nn3)CC2)c(OC)c1	-3	2	-8	-2	-15	0	/	/
Cc1ccc(S(=O)(=O)N(CC(=O)O)c2ccc(Cl)c(C(F)(F)F)c2)cc1	11	/	-29	-2	-34	0	/	/
O=C(NC(=S)Nc1ccccc1O)c1ccc(-c2ccc(Cl)cc2)o1	8	8	-12	1	-16	0	/	/
CCOC(=O)C1=C(C)NC2=C(C(=O)CCC2)C1c1cn(Cc2ccc(Cl)cc2Cl)nc1-c1ccccc1 (stereo not given)	35*	12	-46	0	-16	0	30*	39*
